# Published values of several laboratories.
# Lines come from different studies, so protocols differ.
# Observed: cell growth or viability
Compound,cell line,method,tested at,time,viability [%]
CC(C)(C)c1cnc(CSc2cnc(NC(=O)C3CCN(CCCCCSc4cccc5c4CN(C4CCC(=O)NC4=O)C5=O)CC3)s2)o1 (stereo not drawn),HH,CCK-8,0.5 µM,,0
CCOC(=O)c1nn(-c2cccc(Cl)c2)/c(=N/N=C(\C)c2ccc(NC(=O)c3ccc(Cl)cc3)cc2)s1,HepG2,MTT,0.312 µM,,3.13
CC(C)(C)c1cnc(CSc2cnc(NC(=O)C3CCN(CCCCCCCCSc4cccc5c4C(=O)N(C4CCC(=O)NC4=O)C5=O)CC3)s2)o1 (stereo not drawn),HH,CCK-8,50 nM,,92.6
CC(=NNC(=S)Nc1ccccc1)c1ccc(Nc2nnc(-c3ccc(Cl)cc3)c3ccccc23)cc1,HepG2,MTT,10 µM,24 h,4.26
CC(=NNC(=O)COc1ccc2c(C)c(Cc3ccccc3)c(=O)oc2c1C)c1ccc(Br)cc1,HepG2,MTT,1.6 µg/mL,,54.8
CC(=NNC(=O)c1cccnc1)c1ccc(Nc2nnc(-c3ccc(Cl)cc3)c3ccccc23)cc1,HepG2,MTT,5 µM,24 h,3.2
CC(=O)c1nn(-c2ccccc2Cl)/c(=N/N=C(\C)c2ccc(NC(=O)c3ccccc3)cc2)s1,HepG2,MTT,0.312 µM,,6.13
CC(C)(C)c1cnc(CSc2cnc(NC(=O)C3CCN(CCCCCCCCSc4cccc5c4CN(C4CCC(=O)NC4=O)C5=O)CC3)s2)o1 (stereo not drawn),HH,CCK-8,0.25 µM,,0
CC(=O)c1nn(-c2ccc(C)cc2)/c(=N/N=C(\C)c2ccc(NC(=O)c3ccccc3)cc2)s1,HepG2,MTT,10 µM,,6.81
O=C(C=Cc1ccccc1)Nc1ccc(Oc2nnc(-c3ccc(Cl)cc3)c3ccccc23)cc1,HepG2,MTT,10 µM,24 h,2.63
CC(=O)Nc1ccc(/C(C)=N/N=c2\sc(C(C)=O)nn2-c2ccc(C)cc2)cc1,HepG2,MTT,2.5 µM,,99.4
CC(C)(C)c1cnc(CSc2cnc(NC(=O)C3CCN(C(=O)CCCSc4cccc5c4C(=O)N(C4CCC(=O)NC4=O)C5=O)CC3)s2)o1 (stereo not drawn),HH,CCK-8,1 µM,,8.16
